Key:
[1] = biological target: GABA-A receptor; anion channel; assay: Inhibition of radiolabeled antagonist [3H]-Ro- 15-1788 binding to benzodiazepine receptor from rat cortical membranes; assay type: cell membranes, Membrane
Procedure, shortened: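 Rat (Sprague–Dawley, 250-300 g) cortical membranes, water-washed and frozen at -20 °C ≥18 h, then washed repeatedly in Krebs/HEPES pH 7.4. Nonspecific binding with 3 μM clonazepam. Filtration, scintillation counting.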

[2] = biological target: GABA-A receptor; anion channel (Rattus norvegicus) (UniProt O09028+P15431+P18506+P18508+P19969+P20236+P23574+P23576+P28471+P28473+P30191+P62813+P63079+P63138+Q91ZM7+Q9ES14); assay: Ratio of binding affinity to the GABA-A receptor in the presence and absence of GABA; assay type: protein-complex assay
Procedure, shortened: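 [3H]-Ro 15-1788 displacement in washed rat cortical membranes (Krebs/HEPES pH 7.4, nipecotic acid 10^-4 M, 30 °C, 60 min) run with and without GABA at 0.3 mM. Nonspecific binding was defined by 3 μM clonazepam, and read-out was filtration with scintillation counting. The value is the ratio of the affinities obtained with GABA and without it.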

Row | Compound | IC50 [1] [nM] | GABA shift [2]
1 | CCc1noc(-c2ncn3c2CN=C(c2ccccc2)c2ccccc2-3)n1 | 19 | 1.2
2 | CC(C)c1noc(-c2ncn3c2CN=C(c2ccccc2)c2c(F)cccc2-3)n1 | 1.4 | 2.03
3 | CCCc1noc(-c2ncn3c2CN=C(c2ccccc2)c2cc(Cl)ccc2-3)n1 | 120 | 2.57
4 | CCc1nc(-c2ncn3c2CN=C(c2ccccc2)c2c(F)cccc2-3)no1 | 7.5 | 1.82
5 | Cc1nc(-c2ncn3c2CN(C)C(=O)c2cc(F)ccc2-3)no1 | 21 | 1.53
6 | Cc1nc(-c2ncn3c2CN=C(c2ccccc2)c2c(F)cccc2-3)no1 | 2.4 | 1.68
7 | CC(C)c1nc(-c2ncn3c2CN(C)C(=O)c2cc(F)ccc2-3)no1 | 43 | 2.76
8 | CC(C)c1noc(-c2ncn3c2CN(C)C(=O)c2ccccc2-3)n1 | 105 | 2.19
9 | Cc1noc(-c2ncn3c2CN=C(c2ccccc2Cl)c2cc(Cl)ccc2-3)n1 | 110 | 2.28
10 | CCc1nc(-c2ncn3c2CN(C)C(=O)c2ccccc2-3)no1 | 22 | 1.8
11 | CCCc1nc(-c2ncn3c2CN(C)C(=O)c2cc(F)ccc2-3)no1 | 27 | 1.96
12 | CC(C)c1noc(-c2ncn3c2CN=C(c2ccccc2Cl)c2cc(Cl)ccc2-3)n1 | 45 | 1.81
13 | Cc1noc(-c2ncn3c2CN=C(c2ccccc2)c2cc(Cl)ccc2-3)n1 | 180 | 1.84
14 | CCc1noc(-c2ncn3c2CN(C)C(=O)c2c(F)cccc2-3)n1 | 42 | 2.4
15 | CCc1noc(-c2ncn3c2CN(C)C(=O)c2c(Cl)cccc2-3)n1 | 9.7 | 1.43
16 | CC(C)c1noc(-c2ncn3c2CN(C)C(=O)c2c(Cl)cccc2-3)n1 | 14 | 1.86
17 | CCCc1noc(-c2ncn3c2CN(C)C(=O)c2cc(F)ccc2-3)n1 | 42 | 2
18 | Cc1nc(-c2ncn3c2CN=C(c2ccccc2Cl)c2cc(Cl)ccc2-3)no1 | 20 | 1.83
19 | CCCc1noc(-c2ncn3c2CN=C(c2ccccc2)c2c(Cl)cccc2-3)n1 | 5.2 | 1.85
20 | CC(C)c1nc(-c2ncn3c2CN=C(c2ccccc2)c2c(F)cccc2-3)no1 | 6.1 | 2.08
21 | CCCc1noc(-c2ncn3c2CN(C)C(=O)c2c(Cl)cccc2-3)n1 | 6 | 1.53
22 | CCc1noc(-c2ncn3c2CN(C)C(=O)c2ccccc2-3)n1 | 51 | 1.79
23 | CC(C)c1nc(-c2ncn3c2CN=C(c2ccccc2)c2cc(Cl)ccc2-3)no1 | 53 | 2.89
24 | Cc1noc(-c2ncn3c2CN=C(c2ccccc2)c2c(Cl)cccc2-3)n1 | 3.4 | 1.67
25 | Cc1noc(-c2ncn3c2CN(C)C(=O)c2c(Cl)cccc2-3)n1 | 8.1 | 1.51
26 | Cc1noc(-c2ncn3c2CN(C)C(=O)c2cc(F)ccc2-3)n1 | 50 | 1.47

Row | Compound | IC50 [1] [nM] | GABA shift [2]
27 | CC(C)c1nc(-c2ncn3c2CN(C)C(=O)c2ccccc2-3)no1 | 53 | 2.4
28 | CC(C)c1nc(-c2ncn3c2CN(C)C(=O)c2c(Cl)cccc2-3)no1 | 3.6 | 2.37
29 | CCCc1noc(-c2ncn3c2CN=C(c2ccccc2Cl)c2cc(Cl)ccc2-3)n1 | 34 | 2.92
30 | CCc1noc(-c2ncn3c2CN(C)C(=O)c2cc(F)ccc2-3)n1 | 105 | 2.34
31 | CCc1nc(-c2ncn3c2CN=C(c2ccccc2)c2ccccc2-3)no1 | 16 | 2.11
32 | CCCc1nc(-c2ncn3c2CN=C(c2ccccc2)c2c(Cl)cccc2-3)no1 | 3.9 | 1.7
33 | CC(C)c1noc(-c2ncn3c2CN(C)C(=O)c2c(F)cccc2-3)n1 | 67 | 2.31
34 | CCCc1nc(-c2ncn3c2CN(C)C(=O)c2c(Cl)cccc2-3)no1 | 3.8 | 1.41
35 | CCCc1nc(-c2ncn3c2CN=C(c2ccccc2Cl)c2ccccc2-3)no1 | 12 | 1.68
36 | Cc1nc(-c2ncn3c2CN(C)C(=O)c2c(F)cccc2-3)no1 | 11 | 1.65
37 | CCc1nc(-c2ncn3c2CN(C)C(=O)c2c(Cl)cccc2-3)no1 | 6.4 | 1.12
38 | Cc1noc(-c2ncn3c2CN(C)C(=O)c2c(F)cccc2-3)n1 | 22 | 1.85
39 | CCCc1nc(-c2ncn3c2CN=C(c2ccccc2)c2cc(Cl)ccc2-3)no1 | 45 | 2.22
40 | Cc1nc(-c2ncn3c2CN(C)C(=O)c2ccccc2-3)no1 | 27 | 1.28
41 | CCCc1nc(-c2ncn3c2CN(C)C(=O)c2ccccc2-3)no1 | 34 | 2
42 | CC(C)c1nc(-c2ncn3c2CN=C(c2ccccc2Cl)c2ccccc2-3)no1 | 14 | 1.64
43 | Cc1noc(-c2ncn3c2CN=C(c2ccccc2Cl)c2ccccc2-3)n1 | 31 | 1.29
44 | CCCc1noc(-c2ncn3c2CN(C)C(=O)c2c(F)cccc2-3)n1 | 24 | 1.94
45 | CCc1noc(-c2ncn3c2CN=C(c2ccccc2)c2c(Cl)cccc2-3)n1 | 4.1 | 2.21
46 | CCCc1nc(-c2ncn3c2CN(C)C(=O)c2c(F)cccc2-3)no1 | 14 | 1.7
47 | CCc1noc(-c2ncn3c2CN=C(c2ccccc2)c2cc(Cl)ccc2-3)n1 | 160 | 2
48 | CC(C)c1nc(-c2ncn3c2CN=C(c2ccccc2Cl)c2cc(Cl)ccc2-3)no1 | 12 | 2.79
49 | Cc1noc(-c2ncn3c2CN(C)C(=O)c2ccccc2-3)n1 | 67 | 1.5
50 | Cc1nc(-c2ncn3c2CN(C)C(=O)c2c(Cl)cccc2-3)no1 | 3.4 | 1.18
51 | CCc1noc(-c2ncn3c2CN=C(c2ccccc2)c2c(F)cccc2-3)n1 | 9.8 | 2.31
52 | CC(C)c1nc(-c2ncn3c2CN=C(c2ccccc2)c2c(Cl)cccc2-3)no1 | 6.9 | 1.82

Row | Compound | IC50 [1] [nM] | GABA shift [2]
53 | Cc1nc(-c2ncn3c2CN=C(c2ccccc2)c2c(Cl)cccc2-3)no1 | 1.3 | 1.44
54 | Cc1nc(-c2ncn3c2CN=C(c2ccccc2)c2ccccc2-3)no1 | 7 | 1.56
55 | Cc1nc(-c2ncn3c2CN=C(c2ccccc2)c2cc(Cl)ccc2-3)no1 | 71 | 1.17
56 | CCc1nc(-c2ncn3c2CN=C(c2ccccc2)c2c(Cl)cccc2-3)no1 | 2.8 | 1.65
57 | CCc1nc(-c2ncn3c2CN=C(c2ccccc2Cl)c2cc(Cl)ccc2-3)no1 | 9.4 | 1.86
58 | Cc1nc(-c2ncn3c2CN=C(c2ccccc2Cl)c2ccccc2-3)no1 | 6.7 | 1.35
59 | CC(C)c1noc(-c2ncn3c2CN=C(c2ccccc2)c2c(Cl)cccc2-3)n1 | 7.2 | 1.91
60 | CCc1nc(-c2ncn3c2CN=C(c2ccccc2Cl)c2ccccc2-3)no1 | 13 | 1.48
61 | CC(C)c1nc(-c2ncn3c2CN(C)C(=O)c2c(F)cccc2-3)no1 | 19 | 1.97
62 | CCc1noc(-c2ncn3c2CN(C)C(=O)c2cc(Cl)ccc2-3)n1 | 600 | 0.91
63 | Cc1noc(-c2ncn3c2CN=C(c2ccccc2)c2c(F)cccc2-3)n1 | 8.3 | 1.84
64 | CCc1nc(-c2ncn3c2CN(C)C(=O)c2cc(F)ccc2-3)no1 | 27 | 1.84
65 | CCCc1nc(-c2ncn3c2CN=C(c2ccccc2)c2c(F)cccc2-3)no1 | 5.3 | 2.06
66 | CCCc1nc(-c2ncn3c2CN=C(c2ccccc2Cl)c2cc(Cl)ccc2-3)no1 | 8.2 | 1.81
67 | CC(C)c1nc(-c2ncn3c2CN=C(c2ccccc2)c2ccccc2-3)no1 | 18 | 2.57
68 | O=C(OCC1CC1)c1ncn2c1C1CCN1C(=O)c1c(Cl)cccc1-2 (stereo unspecified) | 4.2 | 1.7
69 | CC(C)(C)OC(=O)c1ncn2c1C1CCCN1C(=O)c1c(Br)cccc1-2 (stereo unspecified) | 0.6 | 1.34
70 | CC(C)c1noc(-c2ncn3c2CN=C(c2ccccc2)c2cc(Cl)ccc2-3)n1 | 120 | 1.06
71 | CCc1noc(-c2ncn3c2CN=C(c2ccccc2Cl)c2cc(Cl)ccc2-3)n1 | 25 | 2.11
72 | CCc1nc(-c2ncn3c2CN=C(c2ccccc2)c2cc(Cl)ccc2-3)no1 | 44 | 2.43
73 | CCc1nc(-c2ncn3c2CN(C)C(=O)c2c(F)cccc2-3)no1 | 15 | 1.44
74 | CC(C)c1noc(-c2ncn3c2CN=C(c2ccccc2Cl)c2ccccc2-3)n1 | 31 | 1.83
75 | CC(C)c1noc(-c2ncn3c2CN(C)C(=O)c2cc(F)ccc2-3)n1 | 100 | 1.86
76 | CCCc1noc(-c2ncn3c2CN(C)C(=O)c2ccccc2-3)n1 | 120 | 2.08
77 | CCCc1noc(-c2ncn3c2CN=C(c2ccccc2)c2ccccc2-3)n1 | 43 | 1.8
78 | CC(C)c1noc(-c2ncn3c2CN=C(c2ccccc2)c2ccccc2-3)n1 | 52 | 1.7

Reference: ChEMBL document CHEMBL1124349, “Novel benzodiazepine receptor partial agonists: oxadiazolylimidazobenzodiazepines” (J Med Chem, 1989)
